Test results as given in ChEMBL document CHEMBL2321826, “Synthesis and antibacterial evaluation of rhodanine-based 5-aryloxy pyrazoles against selected methicillin resistant and quinolone-resistant Staphylococcus aureus (MRSA and QRSA)” (Eur J Med Chem, 2013).
Values after ≈ are worked out from the molar mass of the structure shown.

What was measured:
[1] = test system: Staphylococcus aureus; assay: Antibacterial activity against methicillin-resistant Staphylococcus aureus CCARM 3506 assessed as bacterial growth inhibition measured during 24 hrs incubation at 37 degC by two-fold serial dilution technique; assay type: functional; settings: CCARM 3506, 24 h
How it was run: (§1)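 Clinical isolates grown to mid-log phase in Mueller-Hinton broth, diluted 1000-fold, inoculated at 10⁵ CFU/mL in MHB in 96-well microtiter plates. Two-fold serial dilutions gave final concentrations of […]. Oxacillin and norfloxacin were the positive controls. Growth was read as absorbance at 650 nm. MIC is the lowest concentration giving complete growth inhibition.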

[2] = test system: Staphylococcus aureus; assay: Antibacterial activity against methicillin-resistant Staphylococcus aureus CCARM 3167 assessed as bacterial growth inhibition measured during 24 hrs incubation at 37 degC by two-fold serial dilution technique; assay type: functional; settings: CCARM 3167, 24 h; how it was run: as §1
[3] = test system: Staphylococcus aureus; assay: Antibacterial activity against quinolone-resistant Staphylococcus aureus CCARM 3505 assessed as bacterial growth inhibition measured during 24 hrs incubation at 37 degC by two-fold serial dilution technique; assay type: functional; settings: CCARM 3505, 24 h; how it was run: as §1
[4] = test system: HeLa; assay: Cytotoxicity against human HeLa cells assessed as cell growth inhibition measured after 48 hrs by MTT assay; assay type: cell-based
How it was run: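 HeLa cells grown in DMEM with 10% FBS and penicillin-streptomycin (100 U/mL) at 37 °C in 5% CO2. Cells were split with trypsin at 80-90% confluence and used at passage 3. About 1×10⁴ cells/well were seeded and left overnight to attach. Cells were exposed to compounds for 48 h, then given MTT (5 mg/mL in PBS stock) for 4 h. Medium was removed and formazan read.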

[5] = test system: Staphylococcus aureus; assay: Antibacterial activity against quinolone-resistant Staphylococcus aureus CCARM 3519 assessed as bacterial growth inhibition measured during 24 hrs incubation at 37 degC by two-fold serial dilution technique; assay type: functional; settings: CCARM 3519, 24 h; how it was run: as §1
[6] = test system: HeLa; assay: Cytotoxicity against human HeLa cells assessed as cell growth inhibition at 2 ug/ml measured after 48 hrs by MTT assay; assay type: cell-based
[7] = test system: Staphylococcus aureus; assay: Antibacterial activity against methicillin-resistant Staphylococcus aureus assessed as bacterial growth inhibition measured during 24 hrs incubation at 37 degC by two-fold serial dilution technique; assay type: functional; how it was run: as §1
[8] = test system: HeLa; assay: Cytotoxicity against human HeLa cells assessed as cell growth inhibition at 4 ug/ml measured after 48 hrs by MTT assay; assay type: cell-based
[9] = test system: Staphylococcus aureus; assay: Ratio of norfloxacin MIC to compound MIC for Staphylococcus aureus CCARM 3167; assay type: functional
[10] = test system: HeLa; assay: Cytotoxicity against human HeLa cells assessed as cell growth inhibition at 1 ug/ml measured after 48 hrs by MTT assay; assay type: cell-based
[11] = test system: Staphylococcus aureus; assay: Ratio of oxacillin MIC to compound MIC for Staphylococcus aureus CCARM 3167; assay type: functional

SMILES	MIC [1]	MIC [2]	MIC [3]	IC50 [4]	MIC [5]	Activity [6]	MIC [7]	Activity [8]	Ratio [9]	Activity [10]	Ratio [11]
Cc1nn(-c2ccccc2)c(Oc2ccc(Br)cc2)c1/C=C1\SC(=S)N([C@@H](CC(C)C)C(=O)O)C1=O	4 µg/mL (≈ 6.82 µM)	4 µg/mL (≈ 6.82 µM)	4 µg/mL (≈ 6.82 µM)	12.3 µg/mL (≈ 21 µM)	4 µg/mL (≈ 6.82 µM)	Non-toxic					
O=C(O)CN1C(=O)/C(=C/c2cn(-c3ccccc3)nc2-c2ccc(Cl)cc2Cl)SC1=S							4 µg/mL (≈ 8.16 µM)				
Cc1nn(-c2ccccc2)c(Oc2ccc(Cl)cc2Cl)c1/C=C1\SC(=S)N([C@H](C(=O)O)C(C)C)C1=O	4 µg/mL (≈ 7.11 µM)	4 µg/mL (≈ 7.11 µM)	4 µg/mL (≈ 7.11 µM)	10.4 µg/mL (≈ 18.5 µM)	4 µg/mL (≈ 7.11 µM)			Non-toxic			
CCC(C)[C@@H](C(=O)O)N1C(=O)/C(=C/c2c(C)nn(-c3ccccc3)c2Oc2ccc(Cl)cc2Cl)SC1=S (some centres undefined)	1 µg/mL (≈ 1.73 µM)	1 µg/mL (≈ 1.73 µM)	2 µg/mL (≈ 3.47 µM)	6.43 µg/mL (≈ 11.2 µM)	2 µg/mL (≈ 3.47 µM)				8	Non-toxic	64
CCC(C)[C@@H](C(=O)O)N1C(=O)/C(=C/c2c(C)nn(-c3ccccc3)c2Oc2ccc(OC)cc2)SC1=S (some centres undefined)	4 µg/mL (≈ 7.44 µM)	4 µg/mL (≈ 7.44 µM)	4 µg/mL (≈ 7.44 µM)		4 µg/mL (≈ 7.44 µM)						
Cc1nn(-c2ccccc2)c(Oc2ccccc2)c1/C=C1\SC(=S)N(CC(=O)O)C1=O	> 64 µg/mL	> 64 µg/mL	> 64 µg/mL		> 64 µg/mL						
Cc1ccc(Oc2c(/C=C3\SC(=S)N([C@H](C(=O)O)C(C)C)C3=O)c(C)nn2-c2ccccc2)cc1	4 µg/mL (≈ 7.88 µM)	4 µg/mL (≈ 7.88 µM)	4 µg/mL (≈ 7.88 µM)		4 µg/mL (≈ 7.88 µM)						
Cc1cccc(Oc2c(/C=C3\SC(=S)N([C@H](C(=O)O)C(C)C)C3=O)c(C)nn2-c2ccccc2)c1	8 µg/mL (≈ 15.8 µM)	4 µg/mL (≈ 7.88 µM)	4 µg/mL (≈ 7.88 µM)		4 µg/mL (≈ 7.88 µM)						
Cc1nn(-c2ccccc2)c(Oc2ccc(Cl)cc2Cl)c1/C=C1\SC(=S)N([C@@H](CC(C)C)C(=O)O)C1=O	4 µg/mL (≈ 6.94 µM)	4 µg/mL (≈ 6.94 µM)	4 µg/mL (≈ 6.94 µM)		4 µg/mL (≈ 6.94 µM)						
COc1ccccc1Oc1c(/C=C2\SC(=S)N([C@H](C(=O)O)C(C)C)C2=O)c(C)nn1-c1ccccc1	16 µg/mL (≈ 30.6 µM)	16 µg/mL (≈ 30.6 µM)	16 µg/mL (≈ 30.6 µM)		16 µg/mL (≈ 30.6 µM)						
Cc1ccccc1Oc1c(/C=C2\SC(=S)N([C@H](C(=O)O)C(C)C)C2=O)c(C)nn1-c1ccccc1	8 µg/mL (≈ 15.8 µM)	4 µg/mL (≈ 7.88 µM)	8 µg/mL (≈ 15.8 µM)		8 µg/mL (≈ 15.8 µM)						
CCC(C)[C@@H](C(=O)O)N1C(=O)/C(=C/c2c(C)nn(-c3ccccc3)c2Oc2cccc(Cl)c2)SC1=S (some centres undefined)	8 µg/mL (≈ 14.8 µM)	4 µg/mL (≈ 7.38 µM)	8 µg/mL (≈ 14.8 µM)		8 µg/mL (≈ 14.8 µM)						
Cc1nn(-c2ccccc2)c(Oc2ccc(Br)cc2)c1/C=C1\SC(=S)N([C@H](C(=O)O)C(C)C)C1=O	4 µg/mL (≈ 6.99 µM)	2 µg/mL (≈ 3.49 µM)	4 µg/mL (≈ 6.99 µM)		4 µg/mL (≈ 6.99 µM)						
Cc1nn(-c2ccccc2)c(Oc2ccccc2)c1/C=C1\SC(=S)N([C@H](C(=O)O)C(C)C)C1=O	16 µg/mL (≈ 32.4 µM)	16 µg/mL (≈ 32.4 µM)	16 µg/mL (≈ 32.4 µM)		16 µg/mL (≈ 32.4 µM)						
Cc1nn(-c2ccccc2)c(Oc2ccc(Cl)cc2)c1/C=C1\SC(=S)N([C@H](C(=O)O)C(C)C)C1=O	4 µg/mL (≈ 7.57 µM)	4 µg/mL (≈ 7.57 µM)	4 µg/mL (≈ 7.57 µM)		4 µg/mL (≈ 7.57 µM)						
Cc1nn(-c2ccccc2)c(Oc2cccc(C(F)(F)F)c2)c1/C=C1\SC(=S)N(CC(=O)O)C1=O	32 µg/mL (≈ 61.6 µM)	16 µg/mL (≈ 30.8 µM)	32 µg/mL (≈ 61.6 µM)		32 µg/mL (≈ 61.6 µM)						
Cc1nn(-c2ccccc2)c(Oc2cccc(Cl)c2)c1/C=C1\SC(=S)N(CC(=O)O)C1=O	16 µg/mL (≈ 32.9 µM)	16 µg/mL (≈ 32.9 µM)	8 µg/mL (≈ 16.5 µM)		16 µg/mL (≈ 32.9 µM)						
Cc1ccc(Oc2c(/C=C3\SC(=S)N(CC(=O)O)C3=O)c(C)nn2-c2ccccc2)cc1	32 µg/mL (≈ 68.7 µM)	32 µg/mL (≈ 68.7 µM)	32 µg/mL (≈ 68.7 µM)		32 µg/mL (≈ 68.7 µM)						
CCC(C)[C@@H](C(=O)O)N1C(=O)/C(=C/c2c(C)nn(-c3ccccc3)c2Oc2ccc(Br)cc2)SC1=S (some centres undefined)	2 µg/mL (≈ 3.41 µM)	2 µg/mL (≈ 3.41 µM)	2 µg/mL (≈ 3.41 µM)		2 µg/mL (≈ 3.41 µM)						
Cc1nn(-c2ccccc2)c(Oc2ccc(Cl)cc2)c1/C=C1\SC(=S)N(CC(=O)O)C1=O	16 µg/mL (≈ 32.9 µM)	16 µg/mL (≈ 32.9 µM)	16 µg/mL (≈ 32.9 µM)		16 µg/mL (≈ 32.9 µM)						
Cc1nn(-c2ccccc2)c(Cl)c1/C=C1\SC(=S)N(CC(=O)O)C1=O	> 64 µg/mL	> 64 µg/mL	> 64 µg/mL		> 64 µg/mL						
